Assay results published in ChEMBL document CHEMBL5724801, “EUbOPEN Chemogenomics Library - Multiplex” (2024).
Several values for one entry are separate records, joined by “and”; a condition that tells them apart may be missing. Equal entries are not always repeated.

Columns and labels:
U2OS = experiment: Multiplex assay against U2OS; format: toxicity, cell-based; details: human
Method in brief: (§1)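 Four dyes were applied at seeding to live cells: Hoechst33342, BioTracker Green Microtubule Cytoskeleton Dye, MitoTracker Red and Annexin V Alexa Fluor 680. Imaging after compound addition used a CQ1 microscope at 37°C and 5% CO2. CellPathfinder machine-learning gating then sorted cells into Hoechst high-intensity objects or normal cells, normal cells into healthy, pyknosed or fragmented nuclei, and pyknosed cells into mitotic or apoptotic, with tubulin, mitochondrial-mass and membrane-permeability phenotypes given as per cents of healthy-nucleus cells.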

HEK-293T = experiment: Multiplex assay against HEK293T; format: toxicity, cell-based; details: human; method in brief: as §1
[1] = 24 h, 10 µM, compound concentration 10 uM
[2] = 48 h, 1 µM, compound concentration 1 uM
[3] = 48 h, 10 µM, compound concentration 10 uM
[4] = 12 h, 1 µM, compound concentration 1 uM
[5] = 12 h, 10 µM, compound concentration 10 uM
[6] = 24 h, 1 µM, compound concentration 1 uM

SMILES: CN[C@@H](C)C(=O)N[C@H](C(=O)N1CCC[C@H]1C(=O)Nc1snnc1-c1ccccc1)C1CCCCC1 [GDC-0152]
- Population Apoptotic (%) (U2OS; [1]): 68% and 92%
- Population Fragmented Nuclei (%) (U2OS; [1]): 36% and 20%
- Population Healthy Nuclei (%) (U2OS; [1]): 43% and 40%
- Population Hoechst High Intensity Objects (%) (U2OS; [1]): 3% and 10%
- Population Membrane Permeable-Phenotype (%) (U2OS; [1]): 53% and 59%
- Population Mitochondria Different-Phenotype (%) (U2OS; [1]): 59% and 65%
- Population Normal (%) (U2OS; [1]): 96% and 89%
- Population Pyknosed Nuclei (%) (U2OS; [1]): 20% and 38%
- Population Tubulin-Different-Phenotype (%) (U2OS; [1]): 59% and 81%
- Total Cell Count (U2OS; [1]): 220 and 121
- Population Apoptotic (%) (U2OS; [2]): 93% and 88%
- Population Fragmented Nuclei (%) (U2OS; [2]): 35%
- Population Healthy Nuclei (%) (U2OS; [2]): 32% and 30%
- Population Hoechst High Intensity Objects (%) (U2OS; [2]): 8%
- Population Membrane Permeable-Phenotype (%) (U2OS; [2]): 16% and 38%
- Population Mitochondria Different-Phenotype (%) (U2OS; [2]): 12% and 17%
- Population Mitotic Cells (%) (U2OS; [2]): 6% and 11%
- Population Normal (%) (U2OS; [2]): 91%
- Population Pyknosed Nuclei (%) (U2OS; [2]): 32% and 34%
- Population Tubulin-Different-Phenotype (%) (U2OS; [2]): 9% and 27%
- Total Cell Count (U2OS; [2]): 246 and 170
- Population Apoptotic (%) (U2OS; [3]): 100% and 98%
- Population Fragmented Nuclei (%) (U2OS; [3]): 47% and 45%
- Population Healthy Nuclei (%) (U2OS; [3]): 22% and 8%
- Population Hoechst High Intensity Objects (%) (U2OS; [3]): 11% and 14%
- Population Membrane Permeable-Phenotype (%) (U2OS; [3]): 39% and 80%
- Population Mitochondria Different-Phenotype (%) (U2OS; [3]): 39% and 50%
- Population Mitotic Cells (%) (U2OS; [3]): 0% and 1%
- Population Normal (%) (U2OS; [3]): 88% and 85%
- Population Pyknosed Nuclei (%) (U2OS; [3]): 29% and 45%
- Population Tubulin-Different-Phenotype (%) (U2OS; [3]): 43% and 80%
- Total Cell Count (U2OS; [3]): 246 and 138
- Population Apoptotic (%) (HEK-293T; [4]): 31% and 60%
- Population Fragmented Nuclei (%) (HEK-293T; [4]): 5%
- Population Healthy Nuclei (%) (HEK-293T; [4]): 78% and 79%
- Population Hoechst High Intensity Objects (%) (HEK-293T; [4]): 5% and 7%
- Population Membrane Permeable-Phenotype (%) (HEK-293T; [4]): 0%
- Population Mitochondria Different-Phenotype (%) (HEK-293T; [4]): 41% and 62%
- Population Mitotic Cells (%) (HEK-293T; [4]): 68% and 39%
- Population Normal (%) (HEK-293T; [4]): 94% and 92%
- Population Pyknosed Nuclei (%) (HEK-293T; [4]): 15% and 14%
- Population Tubulin-Different-Phenotype (%) (HEK-293T; [4]): 35% and 26%
- Total Cell Count (HEK-293T; [4]): 444 and 314
- Population Apoptotic (%) (HEK-293T; [5]): 50% and 72%
- Population Fragmented Nuclei (%) (HEK-293T; [5]): 6% and 7%
- Population Healthy Nuclei (%) (HEK-293T; [5]): 73%
- Population Hoechst High Intensity Objects (%) (HEK-293T; [5]): 13% and 20%
- Population Membrane Permeable-Phenotype (%) (HEK-293T; [5]): 0%
- Population Mitochondria Different-Phenotype (%) (HEK-293T; [5]): 78% and 89%
- Population Mitotic Cells (%) (HEK-293T; [5]): 49% and 28%
- Population Normal (%) (HEK-293T; [5]): 86% and 80%
- Population Pyknosed Nuclei (%) (HEK-293T; [5]): 20% and 18%
- Population Tubulin-Different-Phenotype (%) (HEK-293T; [5]): 78% and 72%
- Total Cell Count (HEK-293T; [5]): 362 and 330
- Population Apoptotic (%) (HEK-293T; [6]): 30% and 38%
- Population Fragmented Nuclei (%) (HEK-293T; [6]): 8% and 5%
- Population Healthy Nuclei (%) (HEK-293T; [6]): 80% and 82%
- Population Hoechst High Intensity Objects (%) (HEK-293T; [6]): 4% and 6%
- Population Membrane Permeable-Phenotype (%) (HEK-293T; [6]): 1% and 0%
- Population Mitochondria Different-Phenotype (%) (HEK-293T; [6]): 28% and 53%
- Population Mitotic Cells (%) (HEK-293T; [6]): 69% and 61%
- Population Normal (%) (HEK-293T; [6]): 95% and 93%
- Population Pyknosed Nuclei (%) (HEK-293T; [6]): 10% and 12%
- Population Tubulin-Different-Phenotype (%) (HEK-293T; [6]): 23% and 22%
- Total Cell Count (HEK-293T; [6]): 601 and 387
- Population Apoptotic (%) (HEK-293T; [1]): 45% and 60%
- Population Fragmented Nuclei (%) (HEK-293T; [1]): 10% and 12%
- Population Healthy Nuclei (%) (HEK-293T; [1]): 71% and 68%
- Population Hoechst High Intensity Objects (%) (HEK-293T; [1]): 7% and 21%
- Population Membrane Permeable-Phenotype (%) (HEK-293T; [1]): 0%
- Population Mitochondria Different-Phenotype (%) (HEK-293T; [1]): 74% and 80%
- Population Mitotic Cells (%) (HEK-293T; [1]): 54% and 40%
- Population Normal (%) (HEK-293T; [1]): 92% and 78%
- Population Pyknosed Nuclei (%) (HEK-293T; [1]): 17% and 19%
- Population Tubulin-Different-Phenotype (%) (HEK-293T; [1]): 69% and 58%
- Total Cell Count (HEK-293T; [1]): 454 and 400
- Population Apoptotic (%) (HEK-293T; [2]): 31% and 40%
- Population Fragmented Nuclei (%) (HEK-293T; [2]): 12% and 10%
- Population Healthy Nuclei (%) (HEK-293T; [2]): 78% and 82%
- Population Hoechst High Intensity Objects (%) (HEK-293T; [2]): 4% and 3%
- Population Membrane Permeable-Phenotype (%) (HEK-293T; [2]): 1%
- Population Mitochondria Different-Phenotype (%) (HEK-293T; [2]): 22% and 29%
- Population Mitotic Cells (%) (HEK-293T; [2]): 68% and 60%
- Population Normal (%) (HEK-293T; [2]): 95% and 96%
- Population Pyknosed Nuclei (%) (HEK-293T; [2]): 9% and 6%
- Population Tubulin-Different-Phenotype (%) (HEK-293T; [2]): 16%
- Total Cell Count (HEK-293T; [2]): 928 and 603
- Population Apoptotic (%) (HEK-293T; [3]): 47% and 60%
- Population Fragmented Nuclei (%) (HEK-293T; [3]): 12%
- Population Healthy Nuclei (%) (HEK-293T; [3]): 73% and 70%
- Population Hoechst High Intensity Objects (%) (HEK-293T; [3]): 16% and 21%
- Population Membrane Permeable-Phenotype (%) (HEK-293T; [3]): 0%
- Population Mitochondria Different-Phenotype (%) (HEK-293T; [3]): 74% and 76%
- Population Mitotic Cells (%) (HEK-293T; [3]): 52% and 39%
- Population Normal (%) (HEK-293T; [3]): 83% and 78%
- Population Pyknosed Nuclei (%) (HEK-293T; [3]): 13% and 17%
- Population Tubulin-Different-Phenotype (%) (HEK-293T; [3]): 55% and 52%
- Total Cell Count (HEK-293T; [3]): 538 and 417
